Experimental data pooled from the literature.
Target: Beta-secretase 1 (BACE1, Homo sapiens, UniProt P56817)
Mode: inhibitor

SMILES	test	setting	IC50
CC[C@H](C[C@H](O)[C@@H](N)COc1ccc(-c2ccc(F)cc2)c(OCCCOC)c1)C(=O)N[C@H](C(=O)NCc1ccc(Cl)cc1)[C@@H](C)CC	enzyme activity	pH 4.5	1.1 µM
COc1ccc2c(c1)OC1Oc3cc(O)cc(O)c3C(=O)C21O (stereo not drawn)	enzyme activity	–	139 µM
[H]/N=C1\N[C@](C)(c2cccc(Nc3cnc(C4CC4)nc3)c2Cl)CC(=O)N1[C@H]1CCO[C@@H](C)C1	enzyme activity, FRET	–	> 10 µM
CC1(c2ccccc2)COCC(N)=N1 (stereo not drawn)	enzyme activity, FRET	pH 5	200 µM
C=C(C)[C@@H]1CCC(C)=C[C@H]1c1c(O)cc2occ(-c3ccc(O)cc3)c(=O)c2c1O (relative stereo)	enzyme activity	–	> 200 µM
CC[C@H](C)[C@H](NC(=O)[C@@H](C[C@H](O)[C@@H](N)COc1ccc(-c2ccc(F)cc2)c(OCCCOC)c1)C(C)C)C(=O)NCc1ccc(Cl)cc1	enzyme activity	pH 4.5	0.81 µM
Cc1cc2cc(c1)C(=O)N[C@H]([C@H](O)CN(Cc1cccc(C(C)C)c1)C(=O)OC(C)(C)C)CCC/C=C/CCCC2=O	enzyme activity in cells	–	> 10 µM
CC(C)=CCc1c(O)cc(O)c2c(=O)c(-c3ccc(O)cc3)coc12	enzyme activity	–	27 µM
CN(C)c1nc(N2CCCC2)nc2ccccc12	enzyme activity, FRET	pH 5	500 µM
